Assay outcomes (PubChem)
Kir21 inh – blocks the mouse Kir2.1 inward-rectifier potassium channel; HEK293-Kir2.1, FluxOR thallium flux fluorescence; stronger effect = lower value; AID 1672; P35561; B-score at 10 µM; hit rate 0.85% among 310,000;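 active = fluorescence ratio B-score at or below minus 3 SD of library scores, with starting-brightness B-score within 2 SD, cut at about -4.2 in these data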;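 note: channel flux triggered by added potassium and thallium sulfate stimulus; B-score of peak minus minimum fluorescence over baseline after thallium stimulus; more negative B-score means stronger Kir2.1 block with less thallium influx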
KCNK9 block – human KCNK9 channel inhibition; Q9NPC2; HEK293 KCNK9, FluxOR thallium flux fluorescence; stronger effect = lower value; B-score at 10 µM; hit rate 1.2% among 310,000;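 active = ratio B-score over 3 SD below the library mean, with starting fluorescence within 5 SD of its mean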;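 note: negative B-score means less thallium flux so channel inhibition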
KCNQ1 act – human KCNQ1 channel potentiation or activation; B-score at 10 µM; CHO-K1 KCNQ1, thallium flux FluxOR fluorescence; stronger effect = higher value; AID 2648; hit rate 0.35% among 310,000;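 active = fluorescence ratio B-score, a plate-corrected score, at least three library SD, with initial intensity B-score within 5 SD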
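Medium – assay buffer, equal DMSO in all wells · Material – CHO-K1 cell line with stable KCNQ1 potassium channel expression · Signal – kinetic FluxOR thallium fluorescence, 10-s 1-Hz baseline, 110-s post-stimulus read · Compound – single concentration per compound, DMSO matched to controls · Schedule – 37 °C overnight plating, 90-min dark dye load, 20-min compound pretreatment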
KCNK3 block – human KCNK3 channel inhibition, primary screen. O14649. CHO-KCNK3 thallium flux, FluxOR fluorescence; stronger effect = lower value. B-score at 10 µM. hit rate 0.84% among 340,000. AID 602410;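 active = B-score under library mean minus 4 SD, starting fluorescence ratio at most library mean plus 5 SD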;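 note: more negative B-score means stronger inhibition of thallium flux through KCNK3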
Target sequence (O14649 whole entry, looked up): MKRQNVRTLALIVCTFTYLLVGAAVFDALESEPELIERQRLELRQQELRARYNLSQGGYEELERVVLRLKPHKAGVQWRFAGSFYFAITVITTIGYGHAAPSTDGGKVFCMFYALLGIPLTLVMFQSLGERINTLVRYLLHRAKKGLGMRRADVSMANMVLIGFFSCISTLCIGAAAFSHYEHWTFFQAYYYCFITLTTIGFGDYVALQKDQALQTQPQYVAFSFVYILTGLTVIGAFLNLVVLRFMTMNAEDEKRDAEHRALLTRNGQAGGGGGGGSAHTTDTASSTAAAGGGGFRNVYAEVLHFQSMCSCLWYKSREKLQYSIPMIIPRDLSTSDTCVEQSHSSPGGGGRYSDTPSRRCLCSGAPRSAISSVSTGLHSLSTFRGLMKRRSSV
hERG protect – compounds protecting human hERG from proarrhythmic drug block. CHO-hERG, FluxOR thallium flux, dofetilide IC70 present. activation (rescue from dofetilide block), less the hit threshold, % at 10 µM. hit rate 0.51% among 310,000. Q12809;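 active = activation above the mean of controls blocked by dofetilide plus 5 SD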;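 note: thallium influx through hERG after potassium depolarization seen as dye fluorescence rise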
KCNQ1 block – blocks the human KCNQ1 potassium channel | hit rate 1.3% among 310,000 | CHO-K1 KCNQ1, FluxOR thallium flux fluorescence; stronger effect = higher value | B-score at 10 µM;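 active = compounds whose thallium flux B-score, printed positive for inhibition, exceeds three library SD while starting fluorescence stays within three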;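 note: channel opened by potassium depolarization with thallium stimulus after 20 min compound exposure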
Starred values were filed as active, the others as inactive; i = inactive; . = no result shown. Rows were chosen to be rich in hits. Some 3.7% of all compounds tested hit in one or more screens of this group.

SMILES	Kir21 inh	KCNK9 block	KCNQ1 act	KCNK3 block	hERG protect	KCNQ1 block
O=C(Nc1ccc(-c2nnc3n2CCCCC3)cc1)c1cc2ccccc2o1	0.54	i	i	i	-26	i
COc1cc2c(cc1OC)CN(c1ccc3ccccc3n1)CC2	-11*	i	i	i	-18	i
COc1ccc(/C=N/OC(=O)c2ccc(Cl)cc2)c(Cl)c1OC	-0.29	i	i	i	-9	i
N#Cc1nc(-c2ccccc2Cl)oc1NCc1ccco1	-0.53	-7.5*	i	i	-2	i
O=C1CC(c2ccc(F)cc2)c2cc3c(cc2N1)CCC3 (configuration not stated)	0.62	i	i	i	-5	i
Cc1nn(Cc2ccc(C(=O)NC3CCCCC3)o2)c(C)c1Br	-0.59	i	i	i	-16	6*
CC(C)OC(=O)C(C#N)c1nc2ccccc2nc1N1CCCC1 (configuration not stated)	-0.48	i	i	i	-5	i
Cc1cc(C(=O)NNC(=O)c2ccc(C)s2)c(C)o1	0.56	i	i	i	-2	i
COc1ccc(-n2nc(C(=O)NCC(=O)N3CCC(C)CC3)c3ccccc3c2=O)c(OC)c1	-2.5	i	i	i	-7	i
Cc1[nH]n(-c2ccc([N+](=O)[O-])cc2)c(=O)c1C=NCCc1c(C)[nH]c2ccccc12	0.45	i	i	i	-4	i
Cc1ccc(C)c(OCCNc2ccc([N+](=O)[O-])cn2)c1	-0.2	i	i	i	-4	i
CC(C)CCOP(=O)(c1ccccc1)c1ccccc1	-1.3	-6.8*	i	i	-7	i
O=C(CSc1nc2cc(Cl)ccc2s1)NC1CCCc2ccccc21 (configuration not stated)	-1.1	-7.8*	i	i	-3	i
Cc1onc(-c2ccccc2)c1CNC(=O)C1COc2ccccc2O1 (configuration not stated)	-5.4*	i	i	i	-10	i
CCOC(=O)c1c(C)oc2c1cc(O)c1ccccc12	-1.4	i	i	i	-1	i
COCCNC(=O)C(c1ccncc1)N(C(=O)Cn1nnc2ccccc21)c1ccc(OC)cc1 (configuration not stated)	-0.88	i	i	i	5.0*	i
CCN(CC)C(=S)NC(=O)c1ccc(Cl)cc1Cl	-0.41	i	17*	i	13*	i
O=C(CN1CCCC(O)C1)N1c2ccccc2Sc2ccc(C(F)(F)F)cc21 (configuration not stated)	-0.37	i	i	i	-7	i
CCOc1ccc2nc(SCC(=O)N3CCCc4ccccc43)sc2c1	0.74	i	i	i	-8	i
COCCNCC1C(Oc2ccc(Cl)cc2)C(=O)N1c1ccccc1C (configuration not stated)	0.53	i	i	i	-6	i
CC1N(C(=O)N2CCOCC2)CCN1S(=O)(=O)c1ccc(Cl)cc1 (configuration not stated)	0.55	i	i	i	-6	i
CCC(=O)c1ccc(OCC(O)CN(CCc2ccccc2)Cc2ccccc2)cc1 (configuration not stated)	-1.8	i	i	i	-21	7*
CC1CN(C(=O)CCn2c(=O)oc3ccccc32)CC(C)O1 (configuration not stated)	-0.1	i	i	-9*	-18	i
COc1ccccc1NC(=O)Cn1nnc(-c2ccccc2NC(=O)c2cc3ccccc3oc2=O)n1	-0.05	i	i	i	0	i
Cc1cc(OC(=O)c2ccc(Cl)cc2Cl)nc(C)n1	-0.91	i	i	i	-13	i
Cc1ccc(C(C)C)c(OCC(=O)OCc2c(C)noc2C)c1	0.04	-7.4*	i	i	-7	i
COc1ccc(/C=N/Nc2nc(Nc3ccccc3)nc(N3CCCCC3)n2)cc1OC	0.62	i	i	i	-13	7*
O=C(NNC(=O)c1ccc(O)cc1O)c1ccc(Cl)cc1	0.05	i	i	i	-12	6*
O=C(c1ccco1)N1CCN(S(=O)(=O)c2ccc(C3CCCCC3)cc2)CC1	0.22	i	i	i	8.2*	i
CCOC(=O)c1ccc(S(=O)(=O)N2CCN(CC(O)COc3cccc(C(C)=O)c3)CC2)cc1 (configuration not stated)	0.43	i	i	i	-7	i
